In ChEMBL document CHEMBL1124174, “Substituted benzamides. 1. Potential nondopaminergic antagonists of chemotherapy-induced nausea and emesis” (J Med Chem, 1988):
“And” between values parts separate entries of the source, which are not always exact repeats. Equal entries are not always repeated.

Tests used:
D(2) dopamine receptor = D(2) dopamine receptor (Rattus norvegicus, UniProt P61169); assay: In vitro antagonistic activity against Dopamine receptor D2 was evaluated for the inhibition of [3H]spiperone binding
Sequence of D(2) dopamine receptor (P61169 whole entry): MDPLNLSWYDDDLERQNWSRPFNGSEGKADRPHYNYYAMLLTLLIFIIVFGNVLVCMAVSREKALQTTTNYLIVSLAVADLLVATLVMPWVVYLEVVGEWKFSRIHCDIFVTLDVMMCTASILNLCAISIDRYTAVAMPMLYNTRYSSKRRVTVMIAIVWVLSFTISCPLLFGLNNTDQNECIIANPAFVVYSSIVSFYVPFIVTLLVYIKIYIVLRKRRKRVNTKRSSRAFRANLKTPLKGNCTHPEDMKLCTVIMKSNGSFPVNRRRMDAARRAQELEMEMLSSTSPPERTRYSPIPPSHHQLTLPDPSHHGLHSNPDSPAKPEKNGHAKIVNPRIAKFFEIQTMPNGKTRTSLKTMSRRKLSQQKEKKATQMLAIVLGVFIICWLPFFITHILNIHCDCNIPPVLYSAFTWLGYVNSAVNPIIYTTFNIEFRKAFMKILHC
In short: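 Rat striatal membranes were prepared by differential centrifugation in 50 mM Tris pH 7.4 at 4 °C. Membrane protein (10 mg) was incubated 15 min at 37 °C with 0.1 nM [3H]spiperone and varying competitor concentrations. Buffer: 50 mM Tris HCl pH 7.5, 0.1% ascorbic acid, pargyline, 120 mM NaCl, 5 mM KCl, 2 mM CaCl2, 1 mM MgCl2. (+)-Butaclamol defined nonspecific binding. Bound ligand was collected by filtration and scintillation counted. IC50 by log-logit regression.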

[1] = target: D(2) dopamine receptor (Rattus norvegicus) (UniProt P61169); assay: In vivo antagonistic activity against dopamine D2 receptor was measured as catalepsy in rat when administered subcutaneously; type: functional, organism-based
Sequence of D(2) dopamine receptor (Rattus norvegicus) (P61169 whole entry): as above
In short: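 Male Long Evans rats (275 g) received graded sc doses in dilute aqueous HCl (pH 4.5-5.5). They were observed 180 min for catalepsy, scored when the animal stayed stationary ≥15 s on a four-cork template.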

Canis familiaris [2] = assay: In vivo antagonism of cisplatin-induced emesis in dog measured as percentage protection for twice the dose of 3 mg/kg in 2 dogs; type: functional, Canis lupus familiaris
In short: (§1)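 Nonfasted mature male or female beagles were dosed sc twice, 30 min before and 120 min after cisplatin (3 mg/kg iv; 3 mg/mL in warm 0.9% saline, used immediately). Emesis was observed up to 5 h; events within 2 min counted as one episode. Results were given as mean emetic episodes and % protection versus a dynamic control (historical and concurrent saline means pooled). t test versus saline.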

Mustela putorius furo [3] = assay: In vivo antagonism of cisplatin-induced emesis in ferret measured as percentage protection for twice the dose of 3 mg/kg and in 3 ferrets; type: functional
In short: (§2)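 Nonfasted castrated male Fitch ferrets (1–1.5 kg) had jugular catheters implanted ≥48 h earlier under anesthesia. Compounds or saline were given iv twice, 5 min before and 90 min after cisplatin (12 mg/kg iv; 12 mg/mL in warm 0.9% saline). Emesis was observed up to 4 h; events within 1 min counted as one episode. Results were given as mean emetic episodes and % protection versus a pooled historical/concurrent control. t test versus saline.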

Canis familiaris [4] = assay: In vivo antagonism of cisplatin-induced emesis in dog measured as emetic episodes, twice the dose of 6 mg/kg in 2 dogs; type: functional, Canis lupus familiaris; in short: as §1
Mustela putorius furo [5] = assay: In vivo antagonism of cisplatin-induced emesis in ferret measured as emetic episodes, twice the dose of 3 mg/kg and in 3 ferrets; type: functional; in short: as §2
Mustela putorius furo [6] = assay: In vivo antagonism of cisplatin-induced emesis in ferret measured as emetic episodes, twice the dose of 1 mg/kg and in 3 ferrets; type: functional; in short: as §2
[7] = target: D(2) dopamine receptor (Canis lupus familiaris) (UniProt Q9GJU1); assay: In vivo antagonism activity against dopamine D2 receptor was measured as emesis in dog when administered subcutaneously; type: functional, organism-based
Sequence of D(2) dopamine receptor (Canis lupus familiaris) (Q9GJU1 whole entry): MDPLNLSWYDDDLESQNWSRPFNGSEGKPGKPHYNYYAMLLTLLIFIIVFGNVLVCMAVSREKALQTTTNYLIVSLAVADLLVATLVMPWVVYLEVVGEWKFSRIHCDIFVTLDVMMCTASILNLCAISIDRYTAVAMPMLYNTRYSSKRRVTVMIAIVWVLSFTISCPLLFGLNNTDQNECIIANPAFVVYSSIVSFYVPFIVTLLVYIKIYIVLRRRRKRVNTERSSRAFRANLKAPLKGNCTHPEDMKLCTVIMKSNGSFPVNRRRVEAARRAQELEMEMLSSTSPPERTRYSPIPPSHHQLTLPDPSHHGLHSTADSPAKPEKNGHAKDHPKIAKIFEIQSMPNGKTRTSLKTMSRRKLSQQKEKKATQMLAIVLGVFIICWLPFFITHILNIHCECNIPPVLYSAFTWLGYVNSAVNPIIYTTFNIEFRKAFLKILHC

[8] = target: D(2) dopamine receptor (Rattus norvegicus) (UniProt P61169); assay: In vivo antagonism activity against D2 receptor was measured as stereotypy in rat when administered subcutaneously; type: functional, organism-based
In short: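 Male Long Evans rats (275 g) were dosed sc in dilute aqueous HCl (pH 4.5-5.5) 30 min before apomorphine (1 mg/kg sc).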

Canis familiaris [9] = assay: In vivo antagonism of cisplatin-induced emesis in dog measured as percentage protection for twice the dose of 6 mg/kg in 2 dogs; type: functional, Canis lupus familiaris; in short: as §1
Mustela putorius furo [10] = assay: In vivo antagonism of cisplatin-induced emesis in ferret measured as percentage protection for twice the dose of 31 mg/kg and in 3 ferrets; type: functional; settings: dose 1 mg/kg; in the assay text read “1 mg/kg” for “31 mg/kg”; in short: as §2
Canis familiaris [11] = assay: In vivo antagonism of cisplatin-induced emesis in dog measured as emetic episodes, twice the dose of 3 mg/kg in 2 dogs; type: functional, Canis lupus familiaris; in short: as §1
Canis familiaris [12] = assay: In vivo antagonism of cisplatin-induced emesis in dog measured as percentage protection for twice the dose of 0.3 mg/kg in 2 dogs; type: functional, Canis lupus familiaris; in short: as §1
Mustela putorius furo [13] = assay: In vivo protection against cisplatin-induced emesis in ferret measured as emetic episodes for twice the dose of 0.3 mg/kg and in 6 ferrets; type: functional
In short: (§3)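 Nonfasted castrated male Fitch ferrets (1–1.5 kg) carried jugular vein catheters implanted at least 48 h earlier under general anesthesia. Test compound or saline was given iv twice, 5 min before and 90 min after cisplatin (12 mg/kg iv; 12 mg/mL in warm saline). Emesis was watched for 4 h, with events within 1 min counted as one episode. % protection is relative to a pooled historical-plus-concurrent control, with t test versus saline.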

Mustela putorius furo [14] = assay: In vivo antagonism of cisplatin-induced emesis in ferret measured as emetic episodes, twice the dose of 0.1 mg/kg and in 3 ferrets; type: functional; in short: as §2
Mustela putorius furo [15] = assay: In vivo antagonism of cisplatin-induced emesis in ferret measured as percentage protection for twice the dose of 3 mg/kg
Canis familiaris [16] = assay: In vivo antagonism of cisplatin-induced emesis in dog measured as emetic episodes, twice the dose of 1 mg/kg in 2 dogs; type: functional, Canis lupus familiaris; in short: as §1
Mustela putorius furo [17] = assay: In vivo antagonism of cisplatin-induced emesis in ferret measured as percentage protection for twice the dose of 3 mg/kg and […]; type: functional; in short: as §2
Canis familiaris [18] = assay: In vivo antagonism of cisplatin-induced emesis in dog measured as percentage protection for twice the dose of 1 mg/kg in 2 dogs; type: functional, Canis lupus familiaris; in short: as §1
Canis familiaris [19] = assay: In vivo antagonism of cisplatin-induced emesis in dog measured as emetic episodes, twice the dose of 0.1 mg/kg in 2 dogs; type: functional, Canis lupus familiaris; in short: as §1
Canis familiaris [20] = assay: In vivo antagonism of cisplatin-induced emesis in dog measured as percentage protection for twice the dose of 0.1 mg/kg in 2 dogs; type: functional, Canis lupus familiaris; in short: as §1
Mustela putorius furo [21] = assay: In vivo protection against cisplatin-induced emesis in ferret measured as percentage protection for twice the dose of 0.1 mg/kg and in 3 ferrets; type: functional; in short: as §3
Mustela putorius furo [22] = assay: In vivo protection against cisplatin-induced emesis in ferret measured as percentage protection for twice the dose of 0.3 mg/kg and in 6 ferrets; type: functional; in short: as §3
Canis familiaris [23] = assay: In vivo protection against cisplatin-induced emesis in dog measured as percentage protection twice the dose of 0.1 mg/kg and in 3 dogs
Canis familiaris [24] = assay: In vivo protection against cisplatin-induced emesis in dog measured as percentage protection for twice the dose of 0.1 mg/kg and in 3 […]; type: functional, Canis lupus familiaris
Canis familiaris [25] = assay: In vivo protection against cisplatin-induced emesis in dog measured as emetic episodes for twice the dose of 0.1 mg/kg and in 3 […]; type: functional, Canis lupus familiaris
Mustela putorius furo [26] = assay: In vivo antagonism of cisplatin-induced emesis in ferret measured as emetic episodes, twice the dose of 0.3 mg/kg and in 3 ferrets; type: functional; in short: as §2
Canis familiaris [27] = assay: In vivo protection against cisplatin-induced emesis in dog measured as emetic episodes for twice the dose of 0.3 mg/kg and in 5 […]; type: functional, Canis lupus familiaris
Canis familiaris [28] = assay: In vivo protection against cisplatin-induced emesis in dog measured as emetic episodes for twice the dose of 0.9 mg/kg and in 3 […]; type: functional, Canis lupus familiaris
Mustela putorius furo [29] = assay: In vivo protection against cisplatin-induced emesis in ferret measured as emetic episodes for twice the dose of 0.1 mg/kg and in 3 ferrets; type: functional; in short: as §3
Canis familiaris [30] = assay: In vivo antagonism of cisplatin-induced emesis in dog measured as emetic episodes, twice the dose of 0.3 mg/kg in 2 dogs; type: functional, Canis lupus familiaris; in short: as §1
Mustela putorius furo [31] = assay: In vivo protection against cisplatin-induced emesis in ferret measured as emetic episodes for twice the dose of 2.7 mg/kg and in 3 ferrets; type: functional; in short: as §3
Mustela putorius furo [32] = assay: In vivo protection against cisplatin-induced emesis in ferret measured as percentage protection for twice the dose of 0.9 mg/kg and in 6 ferrets; type: functional; in short: as §3
Canis familiaris [33] = assay: cisplatin-induced emesis in dog was measured for when administered twice daily; settings: Canis lupus familiaris
Mustela putorius furo [34] = assay: Cisplatin-induced emesis in ferret measured as stereotypy […] when administered iv […] twice daily; type: functional
Mustela putorius furo [35] = assay: In vivo protection against cisplatin-induced emesis in ferret measured as percentage protection for twice the dose of 2.7 mg/kg and in 0.1 ferrets; type: functional; settings: in the assay text read “in 3 ferrets” for “in 0.1 ferrets”; in short: as §3
Mustela putorius furo [36] = assay: In vivo protection against cisplatin-induced emesis in ferret measured as p emetic episodes for twice the dose of 0.9 mg/kg and in 6 ferrets; type: functional; in short: as §3
Mustela putorius furo [37] = assay: In vitro antagonism of cisplatin-induced emesis in ferret measured as percentage protection for twice the dose of 1 mg/kg and in 3 ferrets; type: functional; settings: in the assay text read “In vivo” for “In vitro”; in short: as §2
Mustela putorius furo [38] = assay: In vivo antagonism of cisplatin-induced emesis in ferret measured as emetic episodes, twice the dose of 3 mg/kg and in 2 ferrets; type: functional; in short: as §2
Mustela putorius furo [39] = assay: In vivo antagonism of cisplatin-induced emesis in ferret measured as percentage protection for twice the dose of 3 mg/kg and in 2 ferrets; type: functional; in short: as §2

Work on `C#CCOc1cc(N)c(Cl)cc1C(=O)NCCN(CC)CC` yielded an IC50 (D(2) dopamine receptor) greater than 1 µM, an ED50 [1] greater than 40 mg/kg and a Protection (Canis familiaris [2]) of 72%. The Protection (Mustela putorius furo [3]) was 50%, the Emetic episodes (Canis familiaris [4]) was 2 and the Emetic episodes (Mustela putorius furo [5]) was 3.3. The Emetic episodes (Mustela putorius furo [6]) was 4.3, the ED50 [7] was greater than 1 mg/kg and the ED50 [8] was greater than 40 mg/kg. It also gave a Protection (Canis familiaris [9]) of 73%, a Protection (Mustela putorius furo [10]) of 40% and an Emetic episodes (Canis familiaris [11]) of 3.5.
`CCN(CC)CCNC(=O)c1cc(Cl)c(N)cc1OC(C)C(C)=O` (stereo not drawn) [BATANOPRIDE] showed a Protection (Canis familiaris [12]) of 87%, an IC50 (D(2) dopamine receptor) greater than 1 µM and an Emetic episodes (Mustela putorius furo [13]) of 2.5. The ED50 [1] was greater than 40 mg/kg, the Emetic episodes (Mustela putorius furo [14]) was 3.3 and the Emetic episodes (Mustela putorius furo [5]) was 0.3. The Protection (Mustela putorius furo [15]) was 90%, the Emetic episodes (Canis familiaris [16]) was 0.5 and the Protection (Mustela putorius furo [17]) was 96% and 54%. The Protection (Canis familiaris [18]) was 96%, the ED50 [7] was greater than 3 mg/kg and the Emetic episodes (Canis familiaris [19]) was 0.5. For the same compound, the ED50 [8] was greater than 40 mg/kg, the Protection (Canis familiaris [20]) was 60% and the Protection (Mustela putorius furo [21]) was 53%. For the same compound, the Protection (Mustela putorius furo [22]) was 64%, the Protection (Canis familiaris [23]) was 58% and the Protection (Canis familiaris [24]) was 86% and 100%. The Emetic episodes (Canis familiaris [25]) was 5, the Emetic episodes (Mustela putorius furo [26]) was 1 and the Emetic episodes (Canis familiaris [27]) was 1.6. The Emetic episodes (Canis familiaris [28]) was 0, the Emetic episodes (Mustela putorius furo [29]) was 3.3 and the Emetic episodes (Canis familiaris [30]) was 1.5. It also gave an Emetic episodes (Mustela putorius furo [31]) of 0.3, a Protection (Mustela putorius furo [32]) of 93% and an ED50 (Canis familiaris [33]) of 0.05 mg/kg. The ED50 (Mustela putorius furo [34]) was 0.14 mg/kg, the Protection (Mustela putorius furo [35]) was 96% and the Emetic episodes (Mustela putorius furo [36]) was 0.5.
For `CCN(CC)CCNC(=O)c1cc(Cl)c(N)cc1OC(C)(C)C(C)=O`, the Protection (Canis familiaris [12]) was 77%, the IC50 (D(2) dopamine receptor) was greater than 1 µM and the ED50 [1] was greater than 40 mg/kg. The Emetic episodes (Mustela putorius furo [6]) was 2.7, the ED50 [7] was greater than 3 mg/kg and the ED50 [8] was greater than 40 mg/kg. It also gave an Emetic episodes (Canis familiaris [30]) of 2.7 and a Protection (Mustela putorius furo [37]) of 62%.
`CCN(CC)CCNC(=O)c1cc(Cl)c(N)cc1OCOCCOC` gave an Emetic episodes (Mustela putorius furo [38]) of 0, a Protection (Mustela putorius furo [39]) of 100% and an IC50 (D(2) dopamine receptor) greater than 1 µM. It also gave an ED50 [1] greater than 40 mg/kg, an Emetic episodes (Canis familiaris [16]) of 3.5 and a Protection (Canis familiaris [18]) of 72%. The ED50 [7] was greater than 3 mg/kg and the ED50 [8] was greater than 40 mg/kg.
